Legend:
CHO [1] = assay: Mitotic arrest in CHO cells assessed as increase in cell accumulation at 0.002 ug/ml; format: functional, Cricetulus griseus
Method in brief: (§1)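 Chinese hamster ovary cells in tissue culture, scored for mitotic arrest as increase in cells in mitotic arrest over control: +++, 40–50%; ++, 15–40%; +, 10–15%; ±, 7–10%; –, 3–7%. Cytotoxicity noted separately.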

Mus musculus [2] = assay: Toxicity in mouse assessed as body weight at 0.5 mg/kg, ip administered twice per week for 4 weeks, then three doses per week for 3 weeks and finally six doses per week for 2 weeks measured during 9-weeks (reference value: 18.5 +/- 0.5 gms); format: organism-based; parameters: dose 0.5 mg/kg, route intraperitoneal; conditions: in vivo, 1512 h
[3] = Antitumor activity against mouse Gardner lymphosarcoma allografted in C3H mouse assessed as tumor growth inhibition at 0.40 mg/kg, ip administered daily for 8 to 10 days; format: functional; conditions: route intraperitoneal, read-out: TGI
Method in brief: (§2)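 Gardner lymphosarcoma in C3H mice; sulfate salts unless noted, given ip daily for 8–10 days, treatment starting 8 days after tumor implantation. Tumor growth inhibition scored as –, 0–25%; +, 26–50%; ++, 51–75%; +++, 76–100%; T, lethal to ≥5 of 10 animals per group. Average of one or more tests.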

[4] = Antitumor activity against mouse P1534 cells allografted in DBA2 mouse assessed as tumor growth inhibition at 0.25 mg/kg, ip administered daily for 8 to 10 days; format: functional; conditions: route intraperitoneal, read-out: TGI
Method in brief: (§3)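 P1534(J) leukemia implanted sc in DBA2 mice; sulfate salts dosed ip daily for 8–10 days. Growth inhibition scored –, 0–25%; +, 26–50%; ++, 51–75%; +++, 76–100%; T, lethal to ≥5 of 10 animals per group. Average of one or more tests.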

[5] = Antitumor activity against mouse P388/VCR/I/63 cells allografted in Dublin-CDF1 mouse assessed as increase in host lifespan at 2.0 mg/kg, ip administered on days 1, 5 and 9; format: functional; conditions: route intraperitoneal
[6] = Antitumor activity against mouse Gardner lymphosarcoma allografted in C3H mouse assessed as tumor growth inhibition at 0.10 mg/kg, ip administered daily for 8 to 10 days; format: functional; conditions: route intraperitoneal, read-out: TGI; method in brief: as §2
P388/VCR [7] = assay: Antitumor activity against mouse P388/VCR cells allografted in B6D2F1 mouse assessed as increase in host lifespan at 1.20 mg/kg, ip administered on days 1, 5 and 9; format: functional; conditions: dose 1.2 mg/kg; route intraperitoneal
Method in brief: (§4)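 P388/VCR leukemia in groups of 10 B6D2F1 mice, run at Lilly using the cell strain received from NCI. Sulfate salts given ip on days 1, 5 and 9. Read-out is percent increase in lifespan.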

P388/VCR [8] = assay: Antitumor activity against mouse P388/VCR cells allografted in CD2F1 mouse assessed as increase in host lifespan at 1.80 mg/kg, ip administered on days 1, 5 and 9; format: functional; conditions: dose 1.8 mg/kg; route intraperitoneal
Method in brief: (§5)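 Groups of eight male CD2F1 mice, tested at the NCI. Compounds were given as sulfate salts, dosed in mg/kg ip on days 1, 5 and 9. Activity was read as percent increase in lifespan against the leukemia line.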

P388/S [9] = assay: Antitumor activity against mouse P388/S cells allografted in CD2F1 mouse assessed as increase in host lifespan at 1.08 mg/kg, ip administered on days 1, 5 and 9; format: functional; conditions: route intraperitoneal
Method in brief: (§6)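 Groups of eight male CD2F1 mice bearing P388 leukemia, run at NCI. Sulfate salts given ip on days 1, 5 and 9. Read-out is percent increase in lifespan.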

P388/S [10] = assay: Antitumor activity against mouse P388/S cells allografted in CD2F1 mouse assessed as increase in host lifespan at 1.80 mg/kg, ip administered on days 1, 5 and 9; format: functional; conditions: dose 1.8 mg/kg; route intraperitoneal; method in brief: as §5
[11] = Antitumor activity against mouse P1534 cells allografted in DBA2 mouse assessed as tumor growth inhibition at 0.30 mg/kg, ip administered daily for 8 to 10 days; format: functional; conditions: route intraperitoneal, read-out: TGI; method in brief: as §3
P388/S [12] = assay: Antitumor activity against mouse P388/S cells allografted in CD2F1 mouse assessed as increase in host lifespan at 0.648 mg/kg, ip administered on days 1, 5 and 9; format: functional; conditions: route intraperitoneal; method in brief: as §6
[13] = Toxicity in iv dosed mouse assessed as lethality; format: organism-based; conditions: in vivo
[14] = Antitumor activity against mouse P388/VCR/I/63 cells allografted in Dublin-CDF1 mouse assessed as day of host death at 2.0 mg/kg, ip administered on days 1, 5 and 9 (reference value: 10 days); format: functional; conditions: route intraperitoneal
[15] = Antitumor activity against mouse Ridgway osteogenic sarcoma allografted in AKR mouse assessed as tumor growth inhibition at 0.10 mg/kg, ip administered daily for 8 to 10 days compound treatment commenced 8 days after tumor implantation; format: functional; conditions: route intraperitoneal, read-out: TGI
P388/VCR [16] = assay: Antitumor activity against mouse P388/VCR cells allografted in CD2F1 mouse assessed as increase in host lifespan at 0.648 mg/kg, ip administered on days 1, 5 and 9; format: functional; conditions: route intraperitoneal; method in brief: as §6
CHO [17] = assay: Mitotic arrest in CHO cells assessed as increase in cell accumulation at 0.02 ug/ml; format: functional, Cricetulus griseus; method in brief: as §1
[18] = Antitumor activity against mouse Gardner lymphosarcoma allografted in C3H mouse assessed as tumor growth inhibition at 0.20 mg/kg, ip administered daily for 8 to 10 days; format: functional; conditions: route intraperitoneal, read-out: TGI; method in brief: as §2
P388/VCR [19] = assay: Antitumor activity against mouse P388/VCR cells allografted in B6D2F1 mouse assessed as increase in host lifespan at 0.90 mg/kg, ip administered on days 1, 5 and 9; format: functional; conditions: dose 0.9 mg/kg; route intraperitoneal; method in brief: as §4
[20] = Antitumor activity against mouse Gardner lymphosarcoma allografted in C3H mouse assessed as tumor growth inhibition at 0.05 mg/kg, ip administered daily for 8 to 10 days; format: functional; conditions: route intraperitoneal, read-out: TGI; method in brief: as §2
[21] = Antitumor activity against mouse Gardner lymphosarcoma allografted in C3H mouse assessed as tumor growth inhibition at 0.30 mg/kg, ip administered daily for 8 to 10 days; format: functional; conditions: route intraperitoneal, read-out: TGI; method in brief: as §2
[22] = Antitumor activity against mouse Ridgway osteogenic sarcoma allografted in AKR mouse assessed as tumor growth inhibition at 0.20 mg/kg, ip administered daily for 8 to 10 days compound treatment commenced 8 days after tumor implantation; format: functional; conditions: route intraperitoneal, read-out: TGI
Mus musculus [23] = assay: Toxicity in CD2F1 mouse allografted with mouse P388/S cells at 3.00 mg/kg, ip administered on days 1, 5 and 9; format: organism-based; parameters: dose 3 mg/kg, route intraperitoneal; conditions: in vivo
B16 [24] = assay: Antitumor activity against mouse B16 cells allografted in C57BL/6 mouse assessed as prolongation of host survival at 0.90 mg/kg, ip administered on days 1,5 and 9; format: functional; conditions: route intraperitoneal
Method in brief: (§7)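 B16 melanoma cells (10⁶ inoculum) implanted ip in C57BL/6 mice; groups of 10. Sulfate salts unless noted, given ip on days 1, 5 and 9. Single test. Survival prolongation is expressed as percent versus controls, with survivors counted on day 60. Toxic means deaths of ≥5 of 10 animals before the first control death.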

[25] = Antitumor activity against mouse P1534 cells allografted in DBA2 mouse assessed as tumor growth inhibition at 0.20 mg/kg, ip administered daily for 8 to 10 days; format: functional; conditions: route intraperitoneal, read-out: TGI; method in brief: as §3
[26] = Antitumor activity against mouse Ridgway osteogenic sarcoma allografted in AKR mouse assessed as tumor growth inhibition at 0.40 mg/kg, ip administered daily for 8 to 10 days compound treatment commenced 8 days after tumor implantation; format: functional; conditions: route intraperitoneal, read-out: TGI
Mus musculus [27] = assay: Toxicity in CD2F1 mouse allografted with mouse P388/VCR cells at 3.00 mg/kg, ip administered on days 1, 5 and 9; format: organism-based; parameters: dose 3 mg/kg, route intraperitoneal; conditions: in vivo
B16 [28] = assay: Antitumor activity against mouse B16 cells allografted in C57BL/6 mouse assessed as prolongation of host survival at 0.60 mg/kg, ip administered on days 1,5 and 9; format: functional; conditions: route intraperitoneal; method in brief: as §7
[29] = Antitumor activity against mouse Ridgway osteogenic sarcoma allografted in AKR mouse assessed as tumor growth inhibition at 0.30 mg/kg, ip administered daily for 8 to 10 days compound treatment commenced 8 days after tumor implantation; format: functional; conditions: route intraperitoneal, read-out: TGI
[30] = Antitumor activity against mouse Ridgway osteogenic sarcoma allografted in AKR mouse assessed as tumor growth inhibition at 0.05 mg/kg, ip administered daily for 8 to 10 days compound treatment commenced 8 days after tumor implantation; format: functional; conditions: route intraperitoneal, read-out: TGI
Mus musculus [31] = assay: Toxicity in C3H mouse allografted with mouse Gardner lymphosarcoma assessed as lethality at 0.5 mg/kg, ip administered daily for 8 to 10 days; format: organism-based; parameters: dose 0.5 mg/kg, route intraperitoneal; conditions: in vivo
Method in brief: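 Tumor-bearing mice given sulfate salts ip daily for 8–10 days; values are the average of one or more tests. Toxic means lethal to ≥5 of 10 animals per group.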

B16 [32] = assay: Antitumor activity against mouse B16 cells allografted in C57BL/6 mouse assessed as prolongation of host survival at 1.20 mg/kg, ip administered on days 1,5 and 9; format: functional; conditions: route intraperitoneal; method in brief: as §7
Mus musculus [33] = assay: Toxicity in DBA2 mouse allografted with mouse P1534 cells at 0.40 mg/kg, ip administered daily for 8 to 10 days; format: organism-based; parameters: dose 0.4 mg/kg, route intraperitoneal; conditions: in vivo, 0.4 mg/kg; method in brief: as §3
P388/VCR [34] = assay: Antitumor activity against mouse P388/VCR cells allografted in B6D2F1 mouse assessed as increase in host lifespan at 0.60 mg/kg, ip administered on days 1, 5 and 9; format: functional; conditions: dose 0.6 mg/kg; route intraperitoneal; method in brief: as §4
P388/VCR [35] = assay: Antitumor activity against mouse P388/VCR cells allografted in CD2F1 mouse assessed as increase in host lifespan at 1.08 mg/kg, ip administered on days 1, 5 and 9; format: functional; conditions: route intraperitoneal; method in brief: as §6

SMILES: CC[C@]1(O)C[C@@H]2CN(CCc3c([nH]c4ccccc34)[C@@](C(=O)OC)(c3cc4c(cc3OC)N(C)[C@H]3[C@@](O)(C(N)=O)[C@H](O)[C@]5(CC)C=CCN6CC[C@]43[C@@H]65)C2)C1.O=S(=O)(O)O [VINDESINE SULFATE]
- Activity (CHO [1]): 10%
- Activity (Mus musculus [2]): 34.9 g
- inhibition in vivo at 0.4 mg/kg [3]: 76%
- inhibition in vivo at 0.25 mg/kg [4]: 76%
- Activity [5]: 100%
- inhibition in vivo at 0.1 mg/kg [6]: 51%
- Activity (P388/VCR [7]): 3%
- Activity (P388/VCR [8]): -8%
- Activity (P388/S [9]): 129%
- Activity (P388/S [10]): 138%
- inhibition in vivo at 0.3 mg/kg [11]: 76%
- Activity (P388/S [12]): 96%
- LD50 [13]: 6.3 mg/kg
- Activity [14]: 20 days
- inhibition in vivo at 0.1 mg/kg [15]: 0%
- Activity (P388/VCR [16]): 4%
- Activity (CHO [17]): 15%
- inhibition in vivo at 0.2 mg/kg [18]: 76%
- Activity (P388/VCR [19]): 5%
- inhibition in vivo at 0.05 mg/kg [20]: 0%
- inhibition in vivo at 0.3 mg/kg [21]: 76%
- inhibition in vivo at 0.2 mg/kg [22]: 51%
- Activity (Mus musculus [23]): Toxic
- survival at 0.9 mg/kg (B16 [24]): 144%
- inhibition in vivo at 0.2 mg/kg [25]: 51%
- inhibition in vivo at 0.4 mg/kg [26]: 76%
- Activity (Mus musculus [27]): Toxic
- survival at 0.6 mg/kg (B16 [28]): 117%
- inhibition in vivo at 0.3 mg/kg [29]: 76%
- inhibition in vivo at 0.05 mg/kg [30]: 0%
- Activity (Mus musculus [31]): Toxic
- survival at 1.2 mg/kg (B16 [32]): 155%
- Activity (Mus musculus [33]): Toxic
- Activity (P388/VCR [34]): 0%
- Activity (P388/VCR [35]): 0%

From ChEMBL document CHEMBL3227917, “Structure-activity relationships of dimeric Catharanthus alkaloids. 2. Experimental antitumor activities of N-substituted deacetylvinblastine amide (vindesine) sulfates” (J Med Chem, 1979)
